In ChEMBL document CHEMBL3621107, “Ring fusion strategy for synthesis and lead optimization of sulfur-substituted anthra[1,2-c][1,2,5]thiadiazole-6,11-dione derivatives as promising scaffold of antitumor agents” (Eur J Med Chem, 2015):

Assays:
Malme-3M = test: Cytotoxicity against human MALME-3M cells assessed as cell growth at 10 uM after 48 hrs by SRB assay relative to control; format: functional; conditions: read-out: Activity
How it was run: (§1)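 First-stage NCI-60 screen by the NCI Developmental Therapeutics Program. Each compound was tested once at a single concentration of 10 μM against the 60-cell-line panel. Growth percentage was reported for each cell line.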

M14 = test: Cytotoxicity against human M14 cells assessed as cell growth at 10 uM after 48 hrs by SRB assay relative to control; format: functional; conditions: M14, 48 h, read-out: Activity; how it was run: as §1
SK-MEL-2 = test: Cytotoxicity against human SK-MEL-2 cells assessed as cell growth at 10 uM after 48 hrs by SRB assay relative to control; format: functional; conditions: SK-MEL-2, 48 h, read-out: Activity
How it was run: (§2)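 First-stage NCI DTP one-dose screen against the 60 human tumour cell line panel. Compounds were tested at a single 10 μM level, and results are given as growth percentage.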

SK-MEL-28 = test: Cytotoxicity against human SK-MEL-28 cells assessed as cell growth at 10 uM after 48 hrs by SRB assay relative to control; format: functional; conditions: SK-MEL-28, 48 h, read-out: Activity; how it was run: as §2
SK-MEL-5 = test: Cytotoxicity against human SK-MEL-5 cells assessed as cell growth at 10 uM after 48 hrs by SRB assay relative to control; format: functional; conditions: SK-MEL-5, 48 h, read-out: Activity; how it was run: as §2
UACC-62 = test: Cytotoxicity against human UACC62 cells assessed as cell growth at 10 uM after 48 hrs by SRB assay relative to control; format: functional; conditions: UACC-62, 48 h, read-out: Activity
How it was run: (§3)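 NCI-60 one-dose screen run by NCI DTP: each cell line exposed to a single 10 µM dose, and percentage growth recorded against untreated growth.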

IGROV-1 = test: Cytotoxicity against human IGROV1 cells assessed as cell growth at 10 uM after 48 hrs by SRB assay relative to control; format: functional; conditions: IGROV-1, 48 h, read-out: Activity; how it was run: as §1
NCI/ADR-RES = test: Cytotoxicity against human NCI/ADR-RES cells assessed as cell growth at 10 uM after 48 hrs by SRB assay relative to control; format: functional; conditions: read-out: Activity; how it was run: as §2
786-0 = test: Cytotoxicity against human 786-0 cells assessed as cell growth at 10 uM after 48 hrs by SRB assay relative to control; format: functional; conditions: 786-0, 48 h, read-out: Activity; how it was run: as §1
ACHN = test: Cytotoxicity against human ACHN cells assessed as cell growth at 10 uM after 48 hrs by SRB assay relative to control; format: functional; conditions: read-out: Activity; how it was run: as §1
SN12C = test: Cytotoxicity against human SN12C cells assessed as cell growth at 10 uM after 48 hrs by SRB assay relative to control; format: functional; conditions: read-out: Activity; how it was run: as §2
UO-31 = test: Cytotoxicity against human UO31 cells assessed as cell growth at 10 uM after 48 hrs by SRB assay relative to control; format: functional; conditions: UO-31, 48 h, read-out: Activity; how it was run: as §3
PC-3 = test: Cytotoxicity against human PC3 cells assessed as cell growth at 10 uM after 48 hrs by SRB assay relative to control; format: functional; conditions: PC-3, 48 h, read-out: Activity; how it was run: as §2
MDA-MB-468 = test: Cytotoxicity against human MDA-MB-468 cells assessed as cell growth at 10 uM after 48 hrs by SRB assay relative to control; format: functional; conditions: MDA-MB-468, 48 h, read-out: Activity; how it was run: as §2
DU-145 = test: Cytotoxicity against human DU145 cells after 72 hrs by MTT assay; format: functional, cell-based; conditions: DU-145, 72 h
How it was run: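 DU-145 cells grown in RPMI-1640 with 5% heat-inactivated fetal calf serum at 37 °C, 5% CO2. About 2×10^3 cells per well were seeded and incubated for 24 h. Compounds were dissolved in DMSO freshly and diluted into medium (vehicle 0.1% DMSO), then cells were exposed for 72 h. MTT was added for 3 h at 37 °C and absorbance read at 570 nm.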

K562 = test: Cytotoxicity against human K562 cells assessed as cell growth at 10 uM after 48 hrs by SRB assay relative to control; format: functional; conditions: K562, 48 h, read-out: Activity; how it was run: as §1
MOLT-4 = test: Cytotoxicity against human MOLT4 cells assessed as cell growth at 10 uM after 48 hrs by SRB assay relative to control; format: functional; conditions: MOLT-4, 48 h, read-out: Activity; how it was run: as §2
RPMI-8226 = test: Cytotoxicity against human RPMI8226 cells assessed as cell growth at 10 uM after 48 hrs by SRB assay relative to control; format: functional; conditions: RPMI-8226, 48 h, read-out: Activity; how it was run: as §2
NCI-H23 = test: Cytotoxicity against human NCI-H23 cells assessed as cell growth at 10 uM after 48 hrs by SRB assay relative to control; format: functional; conditions: NCI-H23, 48 h, read-out: Activity; how it was run: as §2
NCI-H522 = test: Cytotoxicity against human NCI-H522 cells assessed as cell growth at 10 uM after 48 hrs by SRB assay relative to control; format: functional; conditions: NCI-H522, 48 h, read-out: Activity; how it was run: as §2
HCC 2998 = test: Cytotoxicity against human HCC2998 cells assessed as cell growth at 10 uM after 48 hrs by SRB assay relative to control; format: functional; conditions: HCC 2998, 48 h, read-out: Activity; how it was run: as §1
HCT-15 = test: Cytotoxicity against human HCT15 cells assessed as cell growth at 10 uM after 48 hrs by SRB assay relative to control; format: functional; conditions: HCT-15, 48 h, read-out: Activity; how it was run: as §1
HT-29 = test: Cytotoxicity against human HT-29 cells assessed as cell growth at 10 uM after 48 hrs by SRB assay relative to control; format: functional; conditions: HT-29, 48 h, read-out: Activity; how it was run: as §1
KM12 = test: Cytotoxicity against human KM12 cells assessed as cell growth at 10 uM after 48 hrs by SRB assay relative to control; format: functional; conditions: KM12, 48 h, read-out: Activity; how it was run: as §1
SF-268 = test: Cytotoxicity against human SF268 cells assessed as cell growth at 10 uM after 48 hrs by SRB assay relative to control; format: functional; conditions: SF-268, 48 h, read-out: Activity; how it was run: as §2
SNB-75 = test: Cytotoxicity against human SNB75 cells assessed as cell growth at 10 uM after 48 hrs by SRB assay relative to control; format: functional; conditions: SNB-75, 48 h, read-out: Activity; how it was run: as §3
LOX IMVI = test: Cytotoxicity against human LOXIMVI cells assessed as cell growth at 10 uM after 48 hrs by SRB assay relative to control; format: functional; conditions: read-out: Activity; how it was run: as §1
MDA-MB-435 = test: Cytotoxicity against human MDA-MB-435 cells assessed as cell growth at 10 uM after 48 hrs by SRB assay relative to control; format: functional; conditions: MDA-MB-435, 48 h, read-out: Activity; how it was run: as §2
CAKI-1 = test: Cytotoxicity against human Caki1 cells assessed as cell growth at 10 uM after 48 hrs by SRB assay relative to control; format: functional; conditions: CAKI-1, 48 h, read-out: Activity; how it was run: as §1
[1] = Cytotoxicity against human EKVX cells assessed as cell growth at 10 uM after 48 hrs by SRB assay relative to control; format: functional; conditions: read-out: Activity; how it was run: as §1

Row | Structure (SMILES) | growth at 10 µM (Malme-3M) | growth at 10 µM (M14) | growth at 10 µM (SK-MEL-2) | growth at 10 µM (SK-MEL-28) | growth at 10 µM (SK-MEL-5) | growth at 10 µM (UACC-62) | growth at 10 µM (IGROV-1) | growth at 10 µM (NCI/ADR-RES) | growth at 10 µM (786-0) | growth at 10 µM (ACHN) | growth at 10 µM (SN12C) | growth at 10 µM (UO-31) | growth at 10 µM (MDA-MB-468) | IC50 (DU-145) | growth at 10 µM (NCI-H23) | growth at 10 µM (HCC 2998) | growth at 10 µM (HCT-15) | growth at 10 µM (HT-29) | growth at 10 µM (SNB-75) | growth at 10 µM (LOX IMVI) | other results
1 | O=C1c2ccccc2C(=O)c2c1cc(SCc1ccc(Cl)cc1)c1nsnc21 | 86.4% | 126% | 110% | 95.3% | 89.6% | 102% | 84.2% | 95.7% | 118% | 94.3% | 93.6% | 68.5% | 83.4% | 7.51 µM | 82.1% | 103% | 97.9% | 96.4% | 63.4% | 86.7% | growth at 10 µM (PC-3): 82.9%; growth at 10 µM (K562): 67.5%; growth at 10 µM (MOLT-4): 22.7%; growth at 10 µM (RPMI-8226): 86.8%; growth at 10 µM (NCI-H522): 82.6%; growth at 10 µM (KM12): 105%; growth at 10 µM (SF-268): 107%
2 | O=C1c2ccccc2C(=O)c2c1ccc1nsnc21 | -71.6% | 74.5% | -73.2% | 15.5% | 8.52% | -82.3% | -88.3% | -2.53% | -26% | -94.3% | -73.3% | -79.3% | -73.2% | 7.41 µM | 16.1% | -0.74% | 1.48% | 117% | 79% | -50.6% | growth at 10 µM (MDA-MB-435): -87.9%; growth at 10 µM (CAKI-1): 1.97%; growth at 10 µM (K562): 49.6%; growth at 10 µM (MOLT-4): -40.1%; growth at 10 µM (RPMI-8226): -28%; growth at 10 µM [1]: 103%; growth at 10 µM (KM12): 98.6%; growth at 10 µM (SF-268): 16.3%
3 | CCOc1cccc(Sc2cc3c(c4nsnc24)C(=O)c2ccccc2C3=O)c1 | 109% | 104% | 103% | 112% | 107% | 109% | 94.7% | 102% | 100% | 103% | 105% | 76.7% | 108% | > 15 µM | 94.1% | 105% | 103% | 106% | 77.2% | 84.1% | growth at 10 µM (MDA-MB-435): 106%; growth at 10 µM (CAKI-1): 84.2%; growth at 10 µM [1]: 102%; growth at 10 µM (NCI-H522): 98.2%
4 | O=C1c2ccccc2C(=O)c2c1cc(Sc1cccc(Cl)c1)c1nsnc21 | -86.6% | -76.4% | -53.2% | 25% | 19% | -65% | -13.5% | -15.1% | -2.06% | -92.5% | -66.2% | -74.8% | -79.2% | 1.75 µM | -26.9% | 102% | 18% | 102% | 26.1% | -59.2% | growth at 10 µM (MDA-MB-435): -82.3%; growth at 10 µM (CAKI-1): -3.69%; growth at 10 µM [1]: 43.6%; growth at 10 µM (NCI-H522): 7.18%
